Source: PubChem BioAssay
Shown are actives, neighbours in structure and some others; about 0.61% of the full set was active somewhere.
XiGFP reactiv: reactivates the inactive X chromosome in mouse fibroblasts; XiGFP mouse fibroblasts, % GFP-positive cells imaging, 3 d; cells co-treated with 5-aza-dC sensitizer; scaled so ellipticine positive control = 100%; activation, % at 7.58 µM; hit rate 0.055% among 360,000; AID 743238;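 active means mean normalized replicate activation at least 10% and every replicate at or above 10%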;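 further: 0% = median of on-plate neutral control wells and 100% = ellipticine 6 µM median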
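Assay system: SV40-immortalized XiGFP fibroblast cells, line 68-5-11; buffer or medium: DMEM plus 5-aza-dC sensitizer; compound: one concentration, pinned; timing: compounds 3 days, fix/stain 15 min at room temperature; benchmarks: positive control ellipticine, 6 µM final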
CFTR F508del cor: correctors of CFTR F508del function in bronchial epithelial cells; CFBE cells, YFP halide quenching; stimulated with forskolin plus potentiator P3; % fluorescence drop versus neutral controls; activity (quench increase), % at 7.58 µM; hit rate 0.36% among 350,000;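 active means mean added fluorescence quench of at least 8% versus neutral control, with both replicates also reaching 8%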;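 further: cells transiently co-express mutant CFTR-F508del with the halide-sensitive YFP; corrector assay measuring rescue of mutant channel to the surface after 24 h compound exposure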
E-sel inducer: induces E-selectin expression in human endothelial cells; HUVEC E-selectin immunofluorescence imaging; normalized: neutral wells 0, TNF-alpha wells 100; activation, % at 7.58 µM; hit rate 0.37% among 260,000; AID 686992;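 active means mean E-selectin-positive cell signal at least 10% of the positive control, reached in at least 60% of replicates, without over 20% cell loss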
Target sequence (P16581 whole entry, looked up): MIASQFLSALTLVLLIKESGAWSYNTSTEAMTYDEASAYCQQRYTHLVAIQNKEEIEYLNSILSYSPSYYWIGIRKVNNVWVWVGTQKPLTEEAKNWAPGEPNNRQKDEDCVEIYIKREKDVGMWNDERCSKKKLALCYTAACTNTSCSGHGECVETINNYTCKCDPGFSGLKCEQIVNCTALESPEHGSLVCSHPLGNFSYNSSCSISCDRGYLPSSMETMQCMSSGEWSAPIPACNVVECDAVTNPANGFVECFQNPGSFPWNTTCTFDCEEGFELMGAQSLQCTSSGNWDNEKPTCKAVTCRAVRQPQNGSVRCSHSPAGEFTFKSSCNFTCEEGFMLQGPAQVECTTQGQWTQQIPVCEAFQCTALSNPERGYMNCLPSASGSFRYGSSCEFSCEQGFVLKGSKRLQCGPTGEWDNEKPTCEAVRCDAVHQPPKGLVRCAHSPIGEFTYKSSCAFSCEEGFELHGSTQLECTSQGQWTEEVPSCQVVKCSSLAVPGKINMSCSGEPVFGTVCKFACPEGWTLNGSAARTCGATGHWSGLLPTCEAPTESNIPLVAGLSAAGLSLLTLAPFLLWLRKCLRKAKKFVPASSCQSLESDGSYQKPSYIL
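Test system: HUVEC | Signal: Immunofluorescence imaging | Read-out: Percent E-selectin-positive cells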
Active calls of the source: *; / = not tested or not shown.

SMILES	XiGFP reactiv	CFTR F508del cor	E-sel inducer
COc1ccccc1NC(=S)N1CCCC1	0	/	/
CCCCNC(=O)c1onc(CSc2ccccc2C)c1C(=O)O	0	8.3*	0
CC(C)(C)C1COc2ccccc2N1C(=O)c1cccc(Cl)c1 (centres undefined)	0	9.5*	3
COc1cccc(CNC(=O)CN2C(=O)COc3ccc(S(=O)(=O)N4CCCC4)cc32)c1	0	1	/
CC(C)C#Cc1ccc2c(c1)O[C@@H](CN(C)C(=O)c1ccncc1)[C@H](C)CN([C@@H](C)CO)S2(=O)=O	-1	2	0
COc1ccc(S(=O)(=O)N(CC(=O)NCc2cccnc2)Cc2ccccc2)cc1	0	-1	-1
CCOC(=O)C(=O)C1=CN(Cc2ccccc2)C=C(C#N)C1	0	1	52*
Cc1cccc(N2CCN(C(=O)c3ccc4[nH]c(C)c(C)c4c3)CC2)c1C	0	11*	2
COc1ccc(S(=O)(=O)Nc2cccc3c2O[C@@H](CN(C)Cc2ccc(C(=O)Nc4ccccc4N)cc2)[C@@H](C)CN([C@@H](C)CO)C3=O)cc1	-1	1	2
C[C@@H]1CN([C@H](C)CO)C(=O)c2cc(NC(=O)Nc3ccccc3)ccc2O[C@@H]1CN(C)S(=O)(=O)c1cccs1	-1	-2	1
COc1ccc2c(c1)sc(N)[n+]2Cc1cc(C)cc2cccnc12	0	11*	0
COc1ccccc1NC(=O)/C(N=Nc1ccc(C)c(S(=O)(=O)Nc2ccccc2Cl)c1)=C(\C)O	0	7	0
C(=C\c1ccc(C2[C@@H]3CN(Cc4ccc5c(c4)OCO5)C[C@H]2N3)cc1)/c1ccccc1 (some centres undefined)	9	1	0
COCCSc1ccccc1C(=O)Nc1ccc([N+](=O)[O-])cc1OC	0	1	0
C[C@H]1CN([C@@H](C)CO)C(=O)c2cccc(NC(=O)Nc3cccc4ccccc34)c2O[C@H]1CN(C)Cc1ccc(-c2ccccc2)cc1	0	1	90*
CC(C)C[C@H]1CN([C@@H](CC(C)C)CN2CCC[C@@H]2CN2C(=S)NC[C@@H]2Cc2ccc(O)cc2)C(=S)N1CCc1ccccc1	0	8.8*	0
COc1ccc(CCn2c(NN=C(C)C)nc3c2c(=O)[nH]c(=O)n3C)cc1	0	9.8*	/
Cc1ccc(-c2ccc3c(c2)O[C@@H](CN(C)C(=O)Nc2ccc(C(F)(F)F)cc2)[C@@H](C)CN([C@H](C)CO)S3(=O)=O)cc1	-1	1	0
CCNC(=O)Nc1ccc2c(c1)C(=O)N(C)[C@H]1CC[C@H](CC(=O)Nc3ccccc3)O[C@H]1CO2	1	1	0
COc1ccc(S(=O)(=O)Nc2ccc3c(c2)C(=O)N([C@@H](C)CO)C[C@H](C)[C@@H](CN(C)C(=O)Nc2cccc4ccccc24)O3)cc1	0	-1	80*
COc1ccc(Cc2nnc(NC(=O)c3ccc(C)cc3)s2)cc1OC	0	1	0
Cc1noc(C)c1S(=O)(=O)N(C)C[C@@H]1Oc2ccc(NC(=O)Nc3ccc(F)cc3)cc2CC(=O)N([C@@H](C)CO)C[C@H]1C	0	2	0
COc1cccc(NC(=O)N(C)C[C@@H]2Oc3ncc(C#Cc4ccncc4)cc3C(=O)N([C@@H](C)CO)C[C@H]2C)c1	0	-2	0
Cc1ccc(S(=O)(=O)NCCNS(=O)(=O)c2ccc(C)cc2)cc1	0	-1	0
Cc1ccc2cc(CN(CC3CCCO3)C(=S)Nc3ccccc3)c(=O)[nH]c2c1 (centres undefined)	1	6	/
SMILES	XiGFP reactiv	CFTR F508del cor	E-sel inducer
COc1ccc(S(=O)(=O)Nc2ccc3c(c2)C(=O)N([C@@H](C)CO)C[C@H](C)[C@H](CN(C)Cc2ccc(Cl)c(Cl)c2)O3)cc1	0	2	-10
C[C@H]1CN([C@@H](C)CO)C(=O)Cc2cc(NC(=O)Cc3cn(C)c4ccccc34)ccc2O[C@@H]1CN(C)C(=O)Nc1ccc(F)cc1	-1	1	1
C[C@H](CO)N1C[C@H](C)[C@H](CN(C)S(=O)(=O)c2ccccc2)Oc2ccc(NC(=O)Nc3ccc4c(c3)OCO4)cc2C1=O	0	3	-4
COc1cccc(-c2nnc(SCC(=O)NC3CCS(=O)(=O)C3)n2C)c1 (centres undefined)	0	21*	0
Cc1ccc(-c2ccc3c(c2)O[C@H](CN(C)C(=O)Nc2ccc(C(F)(F)F)cc2)[C@H](C)CN([C@@H](C)CO)S3(=O)=O)cc1	0	8.6*	-1
CCCNC(=O)Nc1ccc2c(c1)OC[C@@H](C)N(CCC)C[C@@H](C)[C@@H](OC)CN(C)C2=O	0	-1	0
COc1ccc(S(=O)(=O)Nc2cccc3c2O[C@H](CN(C)C(=O)Nc2c(C)noc2C)[C@H](C)CN([C@@H](C)CO)C3=O)cc1	0	0	63*
O=C(Cc1ccccn1)NCC[C@H]1CC[C@H](NC(=O)Nc2ccc(C(F)(F)F)cc2)[C@@H](CO)O1	0	-2	0
CN(C[C@@H]1N[C@H](CO)[C@@H]1c1ccccc1)C(=O)c1ccccc1F	0	/	/
CCOc1ccc(C(=O)NNC(=O)c2cc(C)oc2C)cc1	1	1	0
O=C(C[C@H]1CC[C@@H](NC(=O)C2CCC2)[C@H](CO)O1)NC1CCCCC1	0	-1	1
Cn1c(SCC(=O)NC2CCS(=O)(=O)C2)nnc1-c1ccco1 (centres undefined)	0	-1	0
CCC(=O)N1[C@H](CO)[C@@H]2c3ccccc3N(C(=O)c3cccc(OC)c3)C[C@@H]21	0	3	0
COc1cccc(NC(=O)C[C@H]2CC[C@@H]3[C@@H](COc4ccc(NC(=O)C5CCCC5)cc4C(=O)N3C)O2)c1	0	-2	0
COc1ccc(NC(=O)C(=O)c2cn(CC(=O)N3CCCC3)c3ccccc23)cc1OC	0	9.3*	0
CN1CCN(C(=O)C[C@@H]2C[C@H]3c4cc(NC(=O)Nc5ccccc5)ccc4O[C@H]3[C@H](CO)O2)CC1	0	-1	0
C[C@@H]1CCCCO[C@H](CN(C)C(=O)CCCN(C)C)[C@H](C)CN([C@@H](C)CO)C(=O)c2cc(NC(=O)NC3CCCCC3)ccc2O1	-1	3	0
CCC(=O)c1ccc(OCC(=O)NNC(=O)c2cc(C)oc2C)cc1	0	-2	49*
CC(=NNS(=O)(=O)c1cccc([N+](=O)[O-])c1)c1ccc(-n2ccnc2)cc1	0	0	0
COc1ccc(CCNc2ncnc3sccc23)cc1OC	0	-1	-3
Cc1ccc(S(=O)(=O)Nc2ccc3c(c2)C(=O)N([C@@H](C)CO)C[C@H](C)[C@H](CN(C)C(=O)NC2CCCCC2)O3)cc1	-1	-5	0
COc1cc(/C=C2/SC(=Nc3ccc(O)cc3)NC2=O)cc(OC)c1O	0	15*	0
NS(=O)(=O)c1ccc(NC(=O)c2cccc3ccccc23)cc1	0	4	/
CO[C@H]1CN(C)C(=O)c2cc(NC(=O)Cc3ccccc3)ccc2OC[C@H](C)N(CC2CC2)C[C@H]1C	1	-1	0
CC(=O)O[C@H]1C(=O)[C@@]2(C)[C@H]([C@H](OC(=O)c3ccccc3)[C@]3(O)C[C@H](OC(=O)[C@H](O)C(NC(=O)c4ccccc4)c4ccccc4)C(C)=C1C3(C)C)[C@]1(OC(C)=O)CO[C@@H]1C[C@@H]2O (some centres undefined)	0	11*	1
